Data: ChEMBL document CHEMBL1138683 (J Med Chem, 2004)

Key:
Mus musculus [1] = experiment: Quantitative Anticonvulsant activity administered intraperitoneally to mouse for protective index in subcutaneous metrazol test; type: functional
Procedure, shortened: (§1)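 Mice dosed intraperitoneally with compound dissolved or suspended in 0.5% methylcellulose (0.01 mL per gram body weight). […] Protective index calculated as TD50/ED50 for each seizure test.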

Mus musculus [2] = experiment: Anti convulsant activity administered intra peritoneally to mouse for subcutaneous metrazol test at 0.5 hr with dose of 30 mg/kg; 0/1= No of animals protected /No of animals tested; type: functional
Mus musculus [3] = experiment: Anti convulsant activity administered intra peritoneally to mouse at maximal electroshock test at 4 hr after the drug administered with dose of 300 mg/kg; 0/1= No of animals protected /No of animals tested; type: functional
Rattus norvegicus [4] = experiment: Anticonvulsant activity after oral administration of 30 mg/kg dose after 1 hr in rats; ++means 50% animals protected; type: functional, organism-based; set-up: dose 30 mg/kg
Procedure, shortened: (§2)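 Oral dosing of rats at a single dose, compound dissolved or suspended in 0.5% methylcellulose. Protection in the MES or scMet test checked 15 min, 30 min, 1 h, 2 h and 4 h after dosing. Scored as 25/50/75/100% of animals protected (+ to ++++), – for none.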

[5] = Anti convulsant activity administered intra peritoneally to mouse for toxicity at 4 hr with dose of 30 mg/kg; 0/2= No of animals exhibiting toxicity /No of animals tested; type: organism-based; set-up: dose 30 mg/kg; settings: in vivo, ip
[6] = Quantitative Anticonvulsant activity administered intraperitoneally to mouse for toxicity; settings: in vivo, ip; procedure, shortened: as §1
[7] = Anti convulsant activity administered intra peritoneally to mouse for toxicity at 4 hr with dose of 100 mg/kg; 0/4= No of animals exhibiting toxicity /No of animals tested; type: organism-based; set-up: dose 100 mg/kg; settings: in vivo, ip
Rattus norvegicus [8] = experiment: Quantitative Anticonvulsant activity administered orally to rat for protective index in subcutaneous metrazol test; type: functional
Procedure, shortened: (§3)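 Oral dosing in rats with compound dissolved or suspended in 0.5% methylcellulose (0.04 mL per 10 g body weight). […] Protective index taken as TD50/ED50 for each test.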

Mus musculus [9] = experiment: Anti convulsant activity administered intra peritoneally to mouse for subcutaneous metrazol test at 4 hr with dose of 300 mg/kg; 1/1= No of animals protected /No of animals tested; type: functional
Mus musculus [10] = experiment: Anti convulsant activity administered intra peritoneally to mouse for toxicity at 4 hr with dose of 30 mg/kg; 2/3= No of animals exhibiting toxicity /No of animals tested; type: functional
Mus musculus [11] = experiment: Quantitative Anticonvulsant activity administered intraperitoneally to mouse for protective index in maximal electro shock test;TD50/ED50; type: functional; procedure, shortened: as §1
Mus musculus [12] = experiment: Anti convulsant activity administered intra peritoneally to mouse at maximal electroshock test at 4 hr after the drug administered with dose of 100 mg/kg; 0/3= No of animals protected /No of animals tested; type: functional
[13] = Anti convulsant activity administered intra peritoneally to mouse for toxicity at 0.5 hr with dose of 30 mg/kg; 0/4= No of animals exhibiting toxicity /No of animals tested; type: organism-based; set-up: dose 30 mg/kg; settings: in vivo, ip
Rattus norvegicus [14] = experiment: Anticonvulsant activity after oral administration of 30 mg/kg dose after 30 min in rats; ++ means 50% animals protected; type: functional, organism-based; set-up: dose 30 mg/kg; procedure, shortened: as §2
[15] = Anti convulsant activity administered intra peritoneally to mouse for toxicity at 4 hr with dose of 300 mg/kg; 1/2= No of animals exhibiting toxicity /No of animals tested; type: organism-based; set-up: dose 300 mg/kg; settings: in vivo, ip
Rattus norvegicus [16] = experiment: Quantitative Anticonvulsant activity administered orally to rat for protective index in maximal electro shock test;TD50/ED50; type: functional; procedure, shortened: as §3
Rattus norvegicus [17] = experiment: Quantitative Anticonvulsant activity administered orally to rat at maximal electro shock test; the interval in parenthesis stands for 95% confidence interval; type: functional; settings: po; procedure, shortened: as §3
[18] = Anti convulsant activity administered intra peritoneally to mouse for toxicity at 0.5 hr with dose of 300 mg/kg; 4/4= No of animals exhibiting toxicity /No of animals tested; type: organism-based; set-up: dose 300 mg/kg; settings: in vivo, ip
Mus musculus [19] = experiment: Anti convulsant activity administered intra peritoneally to mouse at maximal electroshock test at 0.5 hr after the drug administered with dose of 300 mg/kg; 1/1= No of animals protected /No of animals tested; type: functional
Rattus norvegicus [20] = experiment: Quantitative Anticonvulsant activity administered orally to rat for toxicity; type: functional; settings: po; procedure, shortened: as §3
Rattus norvegicus [21] = experiment: Anticonvulsant activity after oral administration of 50 mg/kg dose after 15 min in rats; ++++means 100% of the animals protected; type: functional, organism-based; set-up: dose 50 mg/kg; procedure, shortened: as §2
Mus musculus [22] = experiment: Anti convulsant activity administered intra peritoneally to mouse at maximal electroshock test at 4 hr after the drug administered with dose of 30 mg/kg; 0/1= No of animals protected /No of animals tested; type: functional
Mus musculus [23] = experiment: Anti convulsant activity administered intra peritoneally to mouse for subcutaneous metrazol test at 4 hr after the drug administered with dose of 100 mg/kg; 0/1= No of animals protected /No of animals tested; type: functional
Mus musculus [24] = experiment: Anti convulsant activity administered intra peritoneally to mouse for subcutaneous metrazol test at 4 hr after the drug administered with dose of 30 mg/kg; 0/1= No of animals protected /No of animals tested; type: functional; settings: route intraperitoneal
Mus musculus [25] = experiment: Quantitative Anticonvulsant activity administered intraperitoneally to mouse for subcutaneous metrazol test; type: functional; procedure, shortened: as §1
Rattus norvegicus [26] = experiment: Quantitative Anticonvulsant activity administered orally to rat for subcutaneous metrazol test; type: functional; procedure, shortened: as §3
Rattus norvegicus [27] = experiment: Anticonvulsant activity after oral administration of 100 mg/kg dose after 1 hr in rats; + means 25% of the animals protected; type: functional, organism-based; set-up: dose 100 mg/kg; procedure, shortened: as §2
Rattus norvegicus [28] = experiment: Anticonvulsant activity after oral administration of 50 mg/kg dose after 30 min in rats; +++ means 75% of the animals protected; type: functional, organism-based; set-up: dose 50 mg/kg
Procedure, shortened: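 Rats dosed orally with compound dissolved or suspended in 0.5% methylcellulose (0.04 mL per 10 g body weight). Anticonvulsant protection (MES or scMet) and toxicity scored at 15 min, 30 min, 1 h, 2 h and 4 h after dosing. Graded in steps of 25% of animals protected or showing toxicity.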

Mus musculus [29] = experiment: Anti convulsant activity administered intra peritoneally to mouse at maximal electroshock test at 0.5 h after the drug administered with dose of 30 mg/kg; 0/1= No of animals protected /No of animals tested; type: functional
[30] = Anti convulsant activity administered intra peritoneally to mouse for toxicity at 0.5 hr with dose of 100 mg/kg; 0/8= No of animals exhibiting toxicity /No of animals tested; type: organism-based; set-up: dose 100 mg/kg; settings: in vivo, ip
Mus musculus [31] = experiment: Anti convulsant activity administered intra peritoneally to mouse for subcutaneous metrazol test at 0.5 hr with dose of 300 mg/kg; 1/1= No of animals protected /No of animals tested; type: functional
[32] = Anti convulsant activity administered intra peritoneally to mouse for toxicity at 0.5 hr with dose of 300 mg/kg; 2/4= No of animals exhibiting toxicity /No of animals tested; type: organism-based; set-up: dose 300 mg/kg; settings: in vivo, ip
Mus musculus [33] = experiment: Anti convulsant activity administered intra peritoneally to mouse for subcutaneous metrazol test at 0.5 h with dose of 300 mg/kg; 0/1= No of animals protected /No of animals tested; type: functional
Rattus norvegicus [34] = experiment: Anticonvulsant activity after oral administration of 30 mg/kg dose after 4 hr in rats; + means 25% of the animals protected; type: functional, organism-based; set-up: dose 30 mg/kg; procedure, shortened: as §2
[35] = Anti convulsant activity administered intra peritoneally to mouse for toxicity at 4 hr with dose of 100 mg/kg; 1/4= No of animals exhibiting toxicity /No of animals tested; type: organism-based; set-up: dose 100 mg/kg; settings: in vivo, ip
Mus musculus [36] = experiment: Anti convulsant activity administered intra peritoneally to mouse for subcutaneous metrazol test at 4 hr with dose of 300 mg/kg; 0/1= No of animals protected /No of animals tested; type: functional
[37] = Anti convulsant activity administered intra peritoneally to mouse for toxicity at 4 hr with dose of 300 mg/kg; 1/4= No of animals exhibiting toxicity /No of animals tested; type: organism-based; set-up: dose 300 mg/kg; settings: in vivo, ip
Mus musculus [38] = experiment: Anti convulsant activity administered intra peritoneally to mouse for toxicity at 4 hr with dose of 30 mg/kg; 0/3= No of animals exhibiting toxicity /No of animals tested; type: functional
Mus musculus [39] = experiment: Anti convulsant activity administered intra peritoneally to mouse at maximal electroshock test at 0.5 hr after the drug administered with dose of 100 mg/kg; 0/3= No of animals protected /No of animals tested; type: functional
[40] = Anti convulsant activity administered intra peritoneally to mouse for toxicity at 0.5 hr with dose of 300 mg/kg; 1/4= No of animals exhibiting toxicity /No of animals tested; type: organism-based; set-up: dose 300 mg/kg; settings: in vivo, ip
Mus musculus [41] = experiment: Anti convulsant activity administered intra peritoneally to mouse at maximal electroshock test at 0.5 h after the drug administered with dose of 300 mg/kg; 0/1= No of animals protected /No of animals tested; type: functional
[42] = Anti convulsant activity administered intra peritoneally to mouse for toxicity at 4 hr with dose of 300 mg/kg; 0/2= No of animals exhibiting toxicity /No of animals tested; type: organism-based; set-up: dose 300 mg/kg; settings: in vivo, ip
[43] = Anti convulsant activity administered intra peritoneally to mouse for toxicity at 0.5 hr with dose of 100 mg/kg; 7/8= No of animals exhibiting toxicity /No of animals tested; type: organism-based; set-up: dose 100 mg/kg; settings: in vivo, ip
Mus musculus [44] = experiment: Anti convulsant activity administered intra peritoneally to mouse at maximal electroshock test at 4 hr after the drug administered with dose of 300 mg/kg; 1/1= No of animals protected /No of animals tested; type: functional
[45] = Anti convulsant activity administered intra peritoneally to mouse for toxicity at 4 hr with dose of 300 mg/kg; 2/2= No of animals exhibiting toxicity /No of animals tested; type: organism-based; set-up: dose 300 mg/kg; settings: in vivo, ip
Mus musculus [46] = experiment: Anti convulsant activity administered intra peritoneally to mouse for toxicity at 4 hr with dose of 30 mg/kg; 1/3= No of animals exhibiting toxicity /No of animals tested; type: functional
[47] = Anti convulsant activity administered intra peritoneally to mouse for toxicity at 4 hr with dose of 100 mg/kg; 4/4= No of animals exhibiting toxicity /No of animals tested; type: organism-based; set-up: dose 100 mg/kg; settings: in vivo, ip

| Compound | Activity (Mus musculus [2]) | Activity (Mus musculus [3]) | Toxicity [5] | Toxicity [7] | Activity (Mus musculus [12]) | Toxicity [13] | Toxicity [18] | Activity (Mus musculus [19]) | Activity (Mus musculus [22]) | Activity (Mus musculus [23]) | Activity (Mus musculus [24]) | Activity (Mus musculus [29]) | Toxicity [30] | Activity (Mus musculus [33]) | Activity (Mus musculus [36]) | also measured |
| --- | --- | --- | --- | --- | --- | --- | --- | --- | --- | --- | --- | --- | --- | --- | --- | --- |
| CONC(=O)C1C(C)(C)C1(C)C | 0 | 0 | 0 | 0 | 0 | 0 | 4 | 1 | 0 | 0 | 0 | 0 | 0 |  |  | Anticonvulsant (Mus musculus [1]): 2.2; Activity (Rattus norvegicus [4]): 25% of the animals protected; TD50 [6]: 116 mg/kg; Activity (Rattus norvegicus [8]): 9.5; Activity (Mus musculus [9]): 1; Activity (Mus musculus [10]): 2; Ratio (Mus musculus [11]): 1.4 mg/kg; Activity (Rattus norvegicus [14]): 25% of the animals protected; Toxicity [15]: 1; Ratio (Rattus norvegicus [16]): 3.1; ED50 (Rattus norvegicus [17]): 108 mg/kg; ED50 (Rattus norvegicus [20]): 333 mg/kg; Anticonvulsant Activity (Rattus norvegicus [21]): 100% of the animals protected; ED50 (Mus musculus [25]): 74 mg/kg; ED50 (Rattus norvegicus [26]): 35 mg/kg; Activity (Rattus norvegicus [27]): 25% of the animals protected; Activity (Rattus norvegicus [28]): 25% of the animals protected; Activity (Mus musculus [31]): 1 |
| CC1(C)C(C(=O)NN)C1(C)C | 0 |  | 0 |  | 0 | 0 |  | 1 | 0 | 0 | 0 | 0 | 0 | 0 | 0 | Toxicity [32]: 2; Activity (Rattus norvegicus [34]): 25% of the animals protected; Toxicity [35]: 1; Toxicity [37]: 1; Activity (Mus musculus [38]): 0 |
| CC1(C)C(C(=O)NO)C1(C)C | 0 | 0 | 0 | 0 | 0 | 0 |  |  | 0 | 0 | 0 | 0 | 0 | 0 | 0 | Activity (Mus musculus [39]): 0; Toxicity [40]: 1; Activity (Mus musculus [41]): 0; Toxicity [42]: 0 |
| CC1(C)C(C(=O)N=C(N)N)C1(C)C | 0 |  | 0 |  | 0 | 0 | 4 | 1 | 0 |  | 0 | 0 |  |  |  | Toxicity [43]: 7; Activity (Mus musculus [44]): 1; Toxicity [45]: 2; Activity (Mus musculus [46]): 1; Toxicity [47]: 4 |
